According to ChEMBL document CHEMBL1137651 (Antimicrob Agents Chemother, 2007):

Legend:
Type in all cases: functional
[1] = system: Mycobacterium tuberculosis; assay: Antimycobacterial activity against drug-resistant Mycobacterium tuberculosis H37Rv ATCC 2517-infected hollow fiber system based in vitro pharmacokinetic-pharmacodynamic tuberculosis model assessed as sigmoidicity constant for microbial killing
[2] = system: Mycobacterium tuberculosis; assay: Antimycobacterial activity against drug-resistant Mycobacterium tuberculosis H37Rv ATCC 2517-infected hollow fiber system based in vitro pharmacokinetic-pharmacodynamic tuberculosis model assessed as concentration needed to achieve 50% maximal killing rate
Method in brief: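 Hollow-fibre system at 37°C under 5% CO2, preconditioned with drug for 3 days. Log-phase bacilli (10 ml of 10^6 CFU/ml) went into the peripheral compartment. […] Drug levels were checked centrally. Peripheral samples were taken daily for 7 days, washed twice in saline and plated on 7H10 agar for CFU.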

[3] = system: Mycobacterium tuberculosis; assay: Antimycobacterial activity against drug-resistant Mycobacterium tuberculosis H37Rv ATCC 2517-infected hollow fiber system based in vitro pharmacokinetic-pharmacodynamic tuberculosis model assessed as sigmoidicity constant for drug effect on microbial growth
[4] = system: Mycobacterium tuberculosis; assay: Antimycobacterial activity against drug-resistant Mycobacterium tuberculosis H37Rv ATCC 2517-infected hollow fiber system based in vitro pharmacokinetic-pharmacodynamic tuberculosis model assessed as concentration needed to achieve 50% effect on maximal growth rate
[5] = system: Mycobacterium tuberculosis; assay: Antimycobacterial activity against drug-resistant Mycobacterium tuberculosis H37Rv ATCC 2517-infected hollow fiber system based in vitro pharmacokinetic-pharmacodynamic tuberculosis model assessed as rate constant for maximal bacterial kill
[6] = system: Mycobacterium tuberculosis; assay: Antimycobacterial activity against drug-resistant Mycobacterium tuberculosis H37Rv ATCC 2517-infected hollow fiber system based in vitro pharmacokinetic-pharmacodynamic tuberculosis model assessed as rate constant for maximal bacterial growth

Work on `CO[C@H]1/C=C/O[C@@]2(C)Oc3c(C)c(O)c4c(O)c(c(/C=N/N5CCN(C)CC5)c(O)c4c3C2=O)NC(=O)/C(C)=C\C=C\[C@H](C)[C@H](O)[C@@H](C)[C@@H](O)[C@@H](C)[C@H](OC(C)=O)[C@@H]1C` [RIFAMPIN] yielded a Hk [1] of 45.326, a C50k [2] of 22.405 mg/L and a Hg [3] of 4.542. It also gave a C50g [4] of 2.019 mg/L, a Kkmax [5] of 29.379 ×10⁻³ log10CFU/ml/hr and a Kgmax [6] of 6.195 ×10⁻³ log10CFU/ml/hr.
